In ChEMBL document CHEMBL4038301 (J Med Chem, 2017):

How the values were obtained:
[1] = test system: Rattus norvegicus; test: Oral bioavailability in Sprague-Dawley rat at 10 mg/kg, administered via nasogastric gavage up to 24 hrs by LC/MS/MS analysis; type: ADME, organism-based; conditions: in vivo
[2] = Plasma clearance in cynomolgus monkey at 0.2 mg/kg, iv up to 24 hrs by LC/MS/MS analysis; type: ADME, organism-based, Macaca fascicularis
[3] = test system: Rattus norvegicus; test: Tmax in Sprague-Dawley rat at 10 mg/kg administered via nasogastric gavage up to 24 hrs by LC/MS/MS analysis; type: ADME, organism-based; conditions: in vivo, po
[4] = Drug metabolism in cynomolgus monkey hepatic S9 fraction assessed as AO-mediated metabolite formation by LC/MS analysis; type: ADME, Macaca fascicularis, Liver
[5] = test system: Rattus norvegicus; test: Cmax in Sprague-Dawley rat at 10 mg/kg, administered via nasogastric gavage up to 24 hrs by LC/MS/MS analysis; type: ADME, organism-based; set-up: dose 10 mg/kg, route nasogastric; conditions: in vivo, po
[6] = Apparent permeability across apical to basolateral side in MDCK cells expressing human MDR1 at 2 uM after 30 mins by LC-MS/MS; type: ADME, cell-based, Canis lupus familiaris; conditions: dog, 0.5 h
[7] = test system: Plasma; test: Unbound plasma concentration in Sprague-Dawley rat at 10 mg/kg, po after 1 hr post dose by LC/MS/MS analysis; type: ADME, organism-based; conditions: in vivo
[8] = Total plasma concentration in Sprague-Dawley rat at 10 mg/kg, po after 1 hr post dose by LC/MS/MS analysis; type: ADME, organism-based
[9] = Half life in human cryopreserved hepatocytes at 5 uM measured by LC/MS/MS analysis; type: ADME, cell-based, Hepatocyte
Method in brief: (§1)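 Pooled human cryopreserved hepatocytes (19 donors, mixed gender), thawed and resuspended in KHB. Compound 5 µM final, shaken at 37 °C. Aliquots quenched in acetonitrile with carbamazepine at 0, 15, 30, 60 and 120 min. Percent parent remaining measured by LC/MS/MS. Midazolam served as positive control.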

[10] = test system: Brain; test: Unbound drug level in Sprague-Dawley rat brain at 10 mg/kg, po after 1 hr post dose by LC/MS/MS analysis; type: ADME, organism-based; conditions: in vivo
[11] = test system: Cynomolgus monkey; test: (§2) Terminal half life in cynomolgus monkey at 0.5 mg/kg, iv up to 24 hrs by LC/MS/MS analysis; type: ADME, organism-based, Macaca fascicularis; conditions: in vivo, 24 h
[12] = test system: Brain; test: Unbound concentration in Harlan CD1 mouse brain at 3 mg/kg, ip at 15 mins by equilibrium dialysis method; type: ADME, organism-based; conditions: in vivo
[13] = test system: Rattus norvegicus; test: Terminal half life in Sprague-Dawley rat at 1 mg/kg, iv up to 24 hrs post dose by LC/MS/MS analysis; type: ADME, organism-based; conditions: in vivo
Method in brief: (§3)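 Male Sprague–Dawley rats (250–350 g, n=2), dual-cannulated (carotid artery and jugular vein). Dosed 1.0 mg/kg IV into the jugular vein in 10% ethanol, 50–70% PEG 400 and 20–40% saline.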

[14] = Plasma clearance in cynomolgus monkey at 0.5 mg/kg, iv up to 24 hrs by LC/MS/MS analysis; type: ADME, organism-based, Macaca fascicularis
[15] = test system: Cynomolgus monkey; test: AUC in cynomolgus monkey at 5 mg/kg administered via nasogastric gavage up to 24 hrs by LC/MS/MS analysis; type: ADME, organism-based, Macaca fascicularis; set-up: dose 5 mg/kg, time < 24 hr, route nasogastric; conditions: in vivo, po
[16] = test system: Rattus norvegicus; test: AUC in Sprague-Dawley rat at 10 mg/kg, administered via nasogastric gavage up to 24 hrs by LC/MS/MS analysis; type: ADME, organism-based; set-up: time < 24 hr, dose 10 mg/kg, route nasogastric; conditions: in vivo, po
[17] = Intrinsic clearance in human cryopreserved hepatocytes assessed per million cells at 5 uM measured after 15 to 120 mins by LC/MS/MS analysis; type: ADME, cell-based, Hepatocyte; method in brief: as §1
[18] = Apparent permeability across apical to basolateral side in human Caco2 cells at 2 uM after 10 mins by LC-MS/MS; type: ADME, cell-based; conditions: caco-2, 10 min
[19] = test system: Cynomolgus monkey; test: Cmax in cynomolgus monkey at 5 mg/kg administered via nasogastric gavage up to 24 hrs by LC/MS/MS analysis; type: ADME, organism-based, Macaca fascicularis; set-up: dose 5 mg/kg, route nasogastric; conditions: in vivo, po
[20] = test system: Cynomolgus monkey; test: MRT in cynomolgus monkey at 0.5 mg/kg, iv up to 24 hrs by LC/MS/MS analysis; type: ADME, organism-based, Macaca fascicularis; conditions: in vivo
[21] = test system: Rattus norvegicus; test: Volume of distribution at steady state in Sprague-Dawley rat at 1 mg/kg, iv up to 24 hrs post dose by LC/MS/MS Analysis; type: ADME, organism-based; conditions: in vivo; method in brief: as §3
[22] = Apparent permeability across basolateral to apical side in MDCK cells expressing human MDR1 at 2 uM after 30 mins by LC-MS/MS; type: ADME, cell-based, Canis lupus familiaris; conditions: dog, 0.5 h
[23] = Total drug level in Sprague-Dawley rat brain at 10 mg/kg, po after 1 hr post dose by LC/MS/MS analysis; type: ADME, organism-based; conditions: read-out: Drug uptake
[24] = Drug level in Harlan CD1 mouse brain at 3 mg/kg, ip at 15 mins; type: ADME, organism-based; conditions: read-out: Drug uptake
[25] = test system: Cynomolgus monkey; test: Oral bioavailability in cynomolgus monkey at 5 mg/kg administered via nasogastric gavage up to 24 hrs by LC/MS/MS analysis; type: ADME, organism-based, Macaca fascicularis; conditions: in vivo
[26] = test system: Rattus norvegicus; test: MRT in Sprague-Dawley rat at 1 mg/kg, iv up to 24 hrs post dose by LC/MS/MS analysis; type: ADME, organism-based; conditions: in vivo
[27] = as §2; type: ADME, organism-based, Macaca fascicularis; conditions: in vivo, read-out: beta t1/2
[28] = Ratio of unbound drug level in Sprague-Dawley rat brain to plasma at 10 mg/kg, po after 1 hr post dose by LC/MS/MS analysis; type: ADME, organism-based
[29] = Ratio of drug level in Sprague-Dawley rat brain to plasma at 10 mg/kg, po after 1 hr post dose by LC/MS/MS analysis; type: ADME, organism-based

## Cc1csc(NC(=O)c2cc(F)cc(Oc3cncnc3)c2)n1
[1]
  F: < 5%
[2]
  clearance: 24 mL/min/kg

## Cc1cc(Oc2cncnc2)cc(C(=O)Nc2ccc(F)cn2)n1
[3]
  Tmax: 0.5 h
[4]
  Drug metabolism: Metabolite_Detected
[5]
  Cmax: 4340 nM
[6]
  Papp: 6.2 ×10⁻⁶ cm/s
[7]
  Cp(f): 318 nM
[8]
  concentration at 1 h: 3000 nM
[9]
  t1/2: 5.37 h
[1]
  F: 53%
[10]
  Drug uptake(free): 201 nM
[11]
  beta t1/2: 5.03 h
[12]
  Drug uptake(free): 115 nM
[13]
  beta t1/2: 6.5 h
[14]
  clearance: 15.5 mL/min/kg
[15]
  AUC: 7.32 µM·h
[16]
  AUC: 14.6 µM·h
[17]
  CLH: 1.43 µL/min
[18]
  Papp: 6.5 ×10⁻⁶ cm/s
[19]
  Cmax: 1720 nM
[20]
  MRT: 2.72 h
[21]
  Vdss: 1.8 L/kg
[22]
  Papp: 7.2 ×10⁻⁶ cm/s
[23]
  concentration at 1 h: 2580 nM
[24]
  concentration at […]: 1480 nM
[25]
  F: 44%
[26]
  MRT: 1.55 h

## Cc1cc(Oc2cncc(F)c2)cc(C(=O)Nc2ccc(F)cn2)n1
[3]
  Tmax: 1.5 h
[5]
  Cmax: 3330 nM
[7]
  Cp(f): 38.6 nM
[1]
  F: 71%
[10]
  Drug uptake(free): 31.6 nM
[27]
  half-life: 9.38 h
[13]
  beta t1/2: 4.68 h
[14]
  clearance: 13.3 mL/min/kg
[15]
  AUC: 6.43 µM·h
[16]
  AUC: 38 µM·h
[19]
  Cmax: 1360 nM
[20]
  MRT: 5.05 h
[21]
  Vdss: 1.9 L/kg
[28]
  K(p,uu,brain): 0.82
[25]
  F: 35%
[26]
  MRT: 3.47 h

## Cc1cc(Oc2cncc(F)c2)cc(C(=O)Nc2cccc(F)n2)n1
[13]
  beta t1/2: 1.37 h
[21]
  Vdss: 11 L/kg
[26]
  MRT: 2.62 h

## Cc1cccc(NC(=O)c2cc(Oc3cncnc3)cc(C)n2)n1
[13]
  beta t1/2: 1.75 h
[21]
  Vdss: 1.6 L/kg
[26]
  MRT: 0.65 h

## Cc1cccc(NC(=O)c2cc(Oc3cncc(F)c3)cc(C)n2)n1
[13]
  beta t1/2: 4.47 h
[21]
  Vdss: 4.5 L/kg
[26]
  MRT: 2 h

## CCc1cccc(NC(=O)c2cc(Oc3cncnc3)cc(C)n2)n1
[13]
  beta t1/2: 6.73 h
[21]
  Vdss: 6.6 L/kg
[26]
  MRT: 1.33 h

## Cc1cc(Oc2cnc(C)nc2)cc(C(=O)Nc2ccc(F)cn2)n1
[7]
  Cp(f): 390 nM
[8]
  concentration at 1 h: 4820 nM
[10]
  Drug uptake(free): 142 nM
[13]
  beta t1/2: 3.82 h
[29]
  BPR: 0.67
[21]
  Vdss: 1.2 L/kg
[28]
  K(p,uu,brain): 0.36
[23]
  concentration at 1 h: 3220 nM
[26]
  MRT: 3.18 h
